The source of these data is ChEMBL document CHEMBL1828582, “Synthesis and Na+/H+ exchanger inhibitory activity of benzoylguanidine derivatives” (Eur J Med Chem, 2011).

Assay [1] is described as follows: Antiischemic activity against Na2S2O4-induced hypoxia/reoxygenation cell injury in neonatal rat primary cardiac myocytes assessed as increase in cell survival rate at 10^-6 mol/L by MTT assay. The class given is functional, Cardiac muscle cell. An outline of the steps:
(§1)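 Neonatal rat primary cardiomyocytes, six wells per group. Hypoxia induced with 50 mmol/L Na2S2O4 in serum-free DMEM for 2 h, then reoxygenated 4 h in DMEM with 10% serum. Drug added in serum-free DMEM 1 h before reoxygenation, final 10^-6, 10^-5, 10^-4 mol/L. MTT (5 mg/mL) for 4 h, formazan dissolved in DMSO, A490. Survival = treated OD/normal control OD.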
In general terms: Tetrazolium assays rely on reduction of a dye to a coloured formazan, in cell work by metabolically active cells.

Assay [2] can be described thus: Antiischemic activity against Na2S2O4-induced hypoxia/reoxygenation cell injury in neonatal rat primary cardiac myocytes assessed as cell viability at 10^-4 mol/L by MTT assay. To be noted: Cardiac muscle cell. The class given is functional. An outline of the steps:
as §1

Assay [3] is described as follows: Antiischemic activity against Na2S2O4-induced hypoxia/reoxygenation cell injury in neonatal rat primary cardiac myocytes assessed as cell viability at 10^-5 mol/L by MTT assay. The class given is functional. To be noted: Cardiac muscle cell. The gist of the method:
as §1

Assay [4] can be described thus: Antiischemic activity against Na2S2O4-induced hypoxia/reoxygenation cell injury in neonatal rat primary cardiac myocytes assessed as cell viability at 10^-6 mol/L by MTT assay. It is filed as functional. To be noted: Cardiac muscle cell. An outline of the steps:
as §1

The nature of assay [5]: Antiischemic activity against Na2S2O4-induced hypoxia/reoxygenation cell injury in neonatal rat primary cardiac myocytes assessed as increase in cell survival rate at 10^-4 mol/L by MTT assay. It is filed as functional, Cardiac muscle cell. An outline of the steps:
as §1

Assay [6] in a line: Antiischemic activity against Na2S2O4-induced hypoxia/reoxygenation cell injury in neonatal rat primary cardiac myocytes assessed as increase in cell survival rate at 10^-5 mol/L by MTT assay. It is filed as functional, Cardiac muscle cell. The gist of the method: as §1

In the case of `COc1ccc(CN2CCN(CCOc3ccc(C(=O)NC(=N)N)cc3NC(=O)c3ccc(Cl)cc3Cl)CC2)c(OC)c1OC`, the values for the Activity in assay [1], in assay [5] and in assay [6] were 49.27%, 58.33% and 55.52%, respectively. The MTT OD at 100 µM in assay [2] turned out to be 0.488 absorbance. For the same compound, in assay [3], the MTT OD at 10 µM was 0.409 absorbance. In assay [4], the MTT OD at 1 µM came to 0.362 absorbance.

`COc1ccc(CN2CCN(Cc3ccc(C(=O)N=C(N)N)cc3[N+](=O)[O-])CC2)c(OC)c1OC`: the Activity in assay [1] turned out to be 50.41%; in assay [5], 69.24%; in assay [6] it was 59.78%. In addition, the MTT OD at 100 µM in assay [2] worked out at 0.532 absorbance. Further, in assay [3], the MTT OD at 10 µM stood at 0.44 absorbance. Also, the MTT OD at 1 µM in assay [4] is 0.37 absorbance.

`COc1ccc(CN2CCN(CCOc3ccc(C(=O)NC(=N)N)cc3NC(=O)c3ccccc3[N+](=O)[O-])CC2)c(OC)c1OC`: the figures for the Activity in assay [1], in assay [5] and in assay [6] were 48.05%, 56.48% and 51.45%, respectively. The MTT OD at 100 µM in assay [2] is 0.434 absorbance. Also, the MTT OD at 10 µM in assay [3] was 0.379 absorbance. In addition, the MTT OD at 1 µM in assay [4] came to 0.353 absorbance.

Consider `COc1ccc(CN2CCN(CCOc3ccc(C(=O)NC(=N)N)cc3NC(=O)c3sccc3C)CC2)c(OC)c1OC`, for which the Activity worked out at 53.22% in assay [1], 72.41% in assay [5] and 61.63% in assay [6]. Moreover, the MTT OD at 100 µM in assay [2] is 0.556 absorbance. For the same compound, the MTT OD at 10 µM in assay [3] amounted to 0.454 absorbance. The MTT OD at 1 µM in assay [4] worked out at 0.391 absorbance.
